Screens as filed in PubChem.
This is a sample that favours compounds with a hit; in the whole collection about 1.8% have one here.
MLLE-PAM2 inh: inhibitors of microRNA-mediated deadenylation, human PABP1 MLLE binding. GST-MLLE / FITC-PAM2 fluorescence polarization. inhibition, % at 20 µM. 360,000 tested, 0.36% active; in the data active means inhibition above about 35%, passing the limit was not always enough;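 further: plate controls were DMSO wells with GST-MLLE for no effect and wells lacking GST-MLLE protein for full effect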
Target sequence (P11940 whole entry, looked up): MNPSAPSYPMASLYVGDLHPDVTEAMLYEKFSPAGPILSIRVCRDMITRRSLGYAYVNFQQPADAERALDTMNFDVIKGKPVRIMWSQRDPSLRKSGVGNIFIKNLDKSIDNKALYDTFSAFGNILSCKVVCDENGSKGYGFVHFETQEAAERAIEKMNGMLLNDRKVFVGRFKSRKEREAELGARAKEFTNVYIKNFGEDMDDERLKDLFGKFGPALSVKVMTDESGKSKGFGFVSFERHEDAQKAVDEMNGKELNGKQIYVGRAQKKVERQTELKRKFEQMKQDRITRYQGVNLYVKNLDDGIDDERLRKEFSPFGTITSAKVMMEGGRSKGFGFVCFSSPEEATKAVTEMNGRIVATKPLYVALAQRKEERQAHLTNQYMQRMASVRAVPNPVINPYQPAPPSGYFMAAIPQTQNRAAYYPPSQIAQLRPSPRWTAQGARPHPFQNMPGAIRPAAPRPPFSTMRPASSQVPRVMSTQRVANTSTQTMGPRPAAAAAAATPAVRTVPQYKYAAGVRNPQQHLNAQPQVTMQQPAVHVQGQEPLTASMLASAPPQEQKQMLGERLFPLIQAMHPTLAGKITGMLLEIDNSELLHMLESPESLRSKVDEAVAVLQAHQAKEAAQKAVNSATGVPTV
eIF4H FP inh: inhibitors of RNA binding by human eIF4H; eIF4H fluorescence polarization binding assay; 290,000 tested, 0.94% active; inhibition, % at 35 µM; Q15056; AID 2012;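 further: calls also rest on retests at 20 µM and on dose response follow-up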
MT1-MMP act inh: blocks activation of human MT1-MMP; P50281; 360,000 tested, 0.061% active; HT1080 RFP-PRO-GFP cells, GFP/RFP ratio fluorescence, overnight; percent of plate control window, DMSO zero; GFP/RFP ratio change, % at 20 µM;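 active means GFP/RFP ratio change of at least 30% with cell ATP level not reduced by more than half and red fluorescence within 50% of control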
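Assay system – RFP-PRO-GFP reporter HT1080 cells · Compound dosing – single dose of 20 µM compound, 1% DMSO final · Incubation – overnight compound exposure at 37 °C · Measure – GFP/RFP fluorescence ratio · Benchmarks – DMSO wells and RFP-L50D-GFP cells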
SKN-1 inh: blocks SKN-1 activity in C. elegans; 360,000 tested, 0.49% active; inhibition, % at 21.8 µM; C. elegans VP596 Pgst-4::GFP/RFP ratio, acrylamide-induced, 24 h;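 active means interference check ratio from 0.5 to 1.5 plus GFP to RFP signal ratio inhibition reaching or exceeding a fixed threshold, cut at about 30% in these data, passing the limit was not always enough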
PABP polyA inh: blocks human PABP binding to poly(A) RNA; P11940; fluorescence polarization; calls only at 35 µM; 290,000 tested, 1% active; AID 2014;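 further: calls also rest on retests at 20 µM and on dose response follow-up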
* = called active by the depositor; ! = not active in a repeat. Unless noted, how the calls were made is not given here.

How did Cc1ccc2occ(CN3CC4CC(C3)c3cccc(=O)n3C4)c(=O)c2c1 (configuration not stated) do in these assays?
MLLE-PAM2 inh: 4; eIF4H FP inh: 11; MT1-MMP act inh: 4; SKN-1 inh: 2; PABP polyA inh: inactive

How did CCOC(=O)/C(CCCN(CC)CC)=N\O do in these assays?
MLLE-PAM2 inh: -123; eIF4H FP inh: 5; MT1-MMP act inh: -5; SKN-1 inh: 11; PABP polyA inh: active

How did O=c1[nH]c(=S)n(-c2ccccc2)c(O)c1/C=N/N1CCCCC1c1cccnc1 (configuration not stated) do in these assays?
MLLE-PAM2 inh: -102; eIF4H FP inh: 53; MT1-MMP act inh: -6; SKN-1 inh: 41*; PABP polyA inh: inactive

What do the screens show for `COc1ccc2c3c1OC1C(O)C=CC4C(C2)[N+](C)(C)CCC341` (configuration not stated)?
MLLE-PAM2 inh: -32; eIF4H FP inh: 48; MT1-MMP act inh: -3; SKN-1 inh: 0; PABP polyA inh: active

What do the screens show for `C=CCN1C(=O)NC(=O)/C(=C/c2cc3c4c(c2)CCCN4CCC3)C1=O`?
MLLE-PAM2 inh: -129; eIF4H FP inh: 77*; MT1-MMP act inh: -11; SKN-1 inh: 19; PABP polyA inh: inactive

How did O=C(NCC1=C(c2ccc3ccccc3c2)C[C@@H]2CC[C@H]1N2Cc1ccco1)c1nccs1 do in these assays?
MLLE-PAM2 inh: 3; MT1-MMP act inh: -2; SKN-1 inh: 11

How did COCCCNP1(=O)OCC(C)([N+](=O)[O-])CO1 (configuration not stated) do in these assays?
MLLE-PAM2 inh: 2; MT1-MMP act inh: 4; SKN-1 inh: 12

What do the screens show for `N#CC(=C(O)c1ccc(S(=O)(=O)N(CCCl)CCCl)cc1)c1nc2ccccc2[nH]1`?
MLLE-PAM2 inh: -1; MT1-MMP act inh: 2; SKN-1 inh: -5

How did CC(=O)OC1C(=O)OCC23CCC4(C)OC4C2OC2CC(OC(=O)C=CC=CC(=O)OCCC1C)C3(C)C21CO1 (configuration not stated) do in these assays?
MLLE-PAM2 inh: 4; MT1-MMP act inh: -35; SKN-1 inh: 42*

What do the screens show for `CCc1ccc2nc(N3CCC(C(=O)N4CCC5(CC4)OCCO5)CC3)sc2c1`?
MLLE-PAM2 inh: -8; eIF4H FP inh: 2.3*; MT1-MMP act inh: -2; SKN-1 inh: -4; PABP polyA inh: active

Results for C[C@](N)(CCP(=O)(O)O)C(=O)O ?
MLLE-PAM2 inh: -3; MT1-MMP act inh: 1; SKN-1 inh: 49*

Results for CCC1(Oc2ccccc2)C(=O)NC(=O)NC1=O ?
MLLE-PAM2 inh: -5; MT1-MMP act inh: -4; SKN-1 inh: 7

How did O=C1NCN(c2ccccc2)C12CCN(C(CCc1ccccc1)c1nnnn1C1CCCC1)CC2 (configuration not stated) do in these assays?
MLLE-PAM2 inh: -8; MT1-MMP act inh: -1; SKN-1 inh: 22

What do the screens show for `CC(=O)Nc1ccc(OC(=O)N(C)c2ccccc2)cc1`?
MLLE-PAM2 inh: 12; eIF4H FP inh: active; MT1-MMP act inh: 2; SKN-1 inh: 3; PABP polyA inh: inactive

Results for CCN1C(=O)/C(=C/c2ccc(N(CC)CC)cc2OC)C(=O)NC1=S ?
MLLE-PAM2 inh: -142; eIF4H FP inh: inconclusive; MT1-MMP act inh: 0; SKN-1 inh: 45*; PABP polyA inh: inconclusive

Results for CCN(CC)CCO ?
MLLE-PAM2 inh: 12; MT1-MMP act inh: 0; SKN-1 inh: -5

Results for CC(C)C(O)(C(=O)OCC1=CCN2CCC(O)C12)C(C)O (configuration not stated) ?
MLLE-PAM2 inh: -5; MT1-MMP act inh: 2; SKN-1 inh: 3

How did C=CCn1c(O)c(/C=C2/C=CC=N2)c(=O)[nH]c1=O do in these assays?
MLLE-PAM2 inh: -8; eIF4H FP inh: 88*; MT1-MMP act inh: 19; SKN-1 inh: -2; PABP polyA inh: active

Results for CCCCN1C(=O)NC(=O)C2(Cc3cc(C)ccc3N(C)C2)C1=O (configuration not stated) ?
MLLE-PAM2 inh: -7; eIF4H FP inh: -1; MT1-MMP act inh: -1; SKN-1 inh: 41*; PABP polyA inh: inactive

Results for CC(=O)c1ccc2c(c1)C1C(Cl)C(Sc3ccccc3[N+](=O)[O-])CC1C(C(=O)O)N2 (configuration not stated) ?
MLLE-PAM2 inh: 8; eIF4H FP inh: 97; MT1-MMP act inh: 45*; SKN-1 inh: -1; PABP polyA inh: inactive

How did C[C@]12CCC3C(CC[C@@H]4C[C@H](O)CC[C@]34C)C1CCC2=O (some centres not stated) do in these assays?
MLLE-PAM2 inh: 4; MT1-MMP act inh: -1; SKN-1 inh: 0

How did Cc1ccc2nc(N3CCC(C(=O)N4CCC5(CC4)OCCO5)CC3)sc2c1 do in these assays?
MLLE-PAM2 inh: -3; eIF4H FP inh: 1; MT1-MMP act inh: 0; SKN-1 inh: -28; PABP polyA inh: inactive

How did O=C(O)CCn1cc(C=C2C(=O)NC(=S)NC2=O)c(-c2ccccc2)n1 do in these assays?
MLLE-PAM2 inh: 42*; eIF4H FP inh: 4; MT1-MMP act inh: 2; SKN-1 inh: -2; PABP polyA inh: inactive

Results for CC(=O)c1c(O)n(-c2cccc(Cl)c2)c(=O)[nH]c1=O (tested in a mixture with another compound) ?
MLLE-PAM2 inh: -57; eIF4H FP inh: 112*; MT1-MMP act inh: -19; SKN-1 inh: 12; PABP polyA inh: active

Results for COC(=O)C1=C(c2cccc(Cl)c2)C[C@@H]2CC[C@H]1N2C(=O)N1CCCC1 ?
MLLE-PAM2 inh: 11; MT1-MMP act inh: 5; SKN-1 inh: -3

What do the screens show for `CCN(CC)c1ccc(/C=C2\C(=O)NC(=O)N(CC3CCCO3)C2=O)cc1` (configuration not stated)?
MLLE-PAM2 inh: -85; eIF4H FP inh: inconclusive; MT1-MMP act inh: -3; SKN-1 inh: 42*; PABP polyA inh: inactive

How did COc1ccccc1/C=C1\C(=O)NC(=S)N(c2ccccc2)C1=O do in these assays?
MLLE-PAM2 inh: 13; eIF4H FP inh: -8; MT1-MMP act inh: -11; SKN-1 inh: 12; PABP polyA inh: inactive

What do the screens show for `Nc1c2c(nc3ccccc13)CCN(Cc1ccccc1)C2`?
MLLE-PAM2 inh: 88; eIF4H FP inh: inconclusive; MT1-MMP act inh: -10; SKN-1 inh: -17; PABP polyA inh: inconclusive

How did CCOc1ccc(-n2c(O)c(C=NCCN3CCNCC3)c(=O)[nH]c2=O)cc1 do in these assays?
MLLE-PAM2 inh: 1; eIF4H FP inh: active; MT1-MMP act inh: 2; SKN-1 inh: 2; PABP polyA inh: active

How did COc1ccc(-n2nnnc2C(CCSC)N2CCC(n3c(=O)[nH]c4ccccc43)CC2)cc1 (configuration not stated) do in these assays?
MLLE-PAM2 inh: -7; MT1-MMP act inh: -9; SKN-1 inh: 22

Results for O=C1NC(=O)C2(Cc3ccccc3N3CCCC32)C(=O)N1c1ccc(Cl)cc1 (configuration not stated) ?
eIF4H FP inh: -5; PABP polyA inh: inactive

How did Cn1ccnc1P(=S)(c1nccn1C)N1CCOCC1 do in these assays?
MLLE-PAM2 inh: 37*; eIF4H FP inh: -11; MT1-MMP act inh: 0; SKN-1 inh: -3; PABP polyA inh: inactive
